Reference: ChEMBL document CHEMBL3351938, “C5-Alkyl-2-methylurea-Substituted Pyridines as a New Class of Glucokinase Activators” (ACS Med Chem Lett, 2014)

What was measured:
[1] = substrate: CCc1ncccc1Oc1cc(CCCOC)cnc1NC(=O)NC; assay: (§1) Activity of human recombinant Glucokinase measured over 5 mins by spectrophotometry
Summary of the method: (§2)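 S_0.5 (K_m for glucose) measured with recombinant human GK; duplicate determinations (n = 2).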

[2] = substrate: CCn1nccc1Oc1cc(C[C@H]2CCO[C@H](COC)C2)cnc1NC(=O)NC; assay: as §1; summary of the method: as §2
[3] = substrate: CCn1nc(COC)cc1Oc1cc(CC2CCOCC2)cnc1NC(=O)NC; assay: as §1; summary of the method: as §2
[4] = substrate: CCc1ncccc1Oc1cc(CCCCOC)cnc1NC(=O)NC; assay: as §1; summary of the method: as §2
[5] = substrate: CCn1nccc1Oc1cc(C[C@H]2CC[C@H](O)CC2)cnc1NC(=O)NC; assay: as §1; summary of the method: as §2
[6] = substrate: CCOCCc1cnc(NC(=O)NC)c(Oc2cccnc2CC)c1; assay: as §1; summary of the method: as §2
[7] = substrate: CCn1nccc1Oc1cc(CCCCOC)cnc1NC(=O)NC; assay: as §1; summary of the method: as §2
[8] = substrate: CCn1nccc1Oc1cc(CN2CCOCC2)cnc1NC(=O)NC; assay: as §1; summary of the method: as §2
[9] = substrate: CCn1nccc1Oc1cc(C[C@H]2C[C@@H](O)C2)cnc1NC(=O)NC; assay: as §1; summary of the method: as §2
[10] = substrate: CCn1nccc1Oc1cc(C[C@H]2C[C@H](O)C2)cnc1NC(=O)NC; assay: as §1; summary of the method: as §2
[11] = substrate: CCn1nccc1Oc1cc(C(O)C2CCOCC2)cnc1NC(=O)NC; assay: as §1; summary of the method: as §2
[12] = substrate: CCn1nccc1Oc1cc(C[C@@H]2CCO[C@@H](COC)C2)cnc1NC(=O)NC; assay: as §1; summary of the method: as §2
[13] = substrate: CNC(=O)Nc1ncc(CC2CCOCC2)cc1Oc1ccnn1C(C)C; assay: as §1; summary of the method: as §2
[14] = substrate: CCn1nccc1Oc1cc(C[C@H]2CC[C@@](C)(O)CC2)cnc1NC(=O)NC; assay: as §1; summary of the method: as §2
[15] = substrate: CCn1nccc1Oc1cc(CC2CCOCC2)cnc1NC(=O)NC; assay: as §1; summary of the method: as §2
[16] = substrate: CCc1ncccc1Oc1cc(CC(C)C)cnc1NC(=O)NC; assay: as §1; summary of the method: as §2
[17] = substrate: CCc1ncccc1Oc1cc(CCCCO)cnc1NC(=O)NC; assay: as §1; summary of the method: as §2
[18] = substrate: CCn1nccc1Oc1cc(C[C@H]2CC[C@](C)(O)CC2)cnc1NC(=O)NC; assay: as §1; summary of the method: as §2
[19] = substrate: CCn1nccc1Oc1cc(C[C@H]2C[C@@](C)(O)C2)cnc1NC(=O)NC; assay: as §1; summary of the method: as §2
[20] = substrate: CCc1ncccc1Oc1cc(CC2CCCCC2)cnc1NC(=O)NC; assay: as §1; summary of the method: as §2
[21] = substrate: CCc1ncccc1Oc1cc(CC2CCOCC2)cnc1NC(=O)NC; assay: as §1; summary of the method: as §2
[22] = substrate: CCn1nccc1Oc1cc(CCCC(C)(C)O)cnc1NC(=O)NC; assay: as §1; summary of the method: as §2
[23] = substrate: CCn1nccc1Oc1cc(C[C@H]2CC[C@@H](O)CC2)cnc1NC(=O)NC; assay: as §1; summary of the method: as §2

B1: Hexokinase-4 (Homo sapiens), P35557 (protein)
chain: MLDDRARMEAAKKEKVEQILAEFQLQEEDLKKVMRRMQKEMDRGLRLETHEEASVKMLPTYVRSTPEGSEVGDFLSLDLGGTNFRVMLVKVGEGEEGQWSVKTKHQMYSIPEDAMTGTAEMLFDYISECISDFLDKHQMKHKKLPLGFTFSFPVRHEDIDKGILLNWTKGFKASGAEGNNVVGLLRDAIKRRGDFEMDVVAMVNDTVATMISCYYEDHQCEVGMIVGTGCNACYMEEMQNVELVEGDEGRMCVNTEWGAFGDSGELDEFLLEYDRLVDESSANPGQQLYEKLIGGKYMGELVRLVLLRLVDENLLFHGEASEQLRTRGAFETRFVSQVESDTGDRKQIYNILSTLGLRPSTTDCDIVRRACESVSTRAAHMCSAGLAGVINRMRESRSEDVMRITVGVDGSVYKLHPSFKERFHASVRRLTPSCEITFIESEEGSGRGAALVSAVACKKACMLGQ
Km [1]: 870 µM | Km [2]: 940 µM | Km [3]: 850 µM | Km [4]: 820 µM | Km [5]: 710 µM | Km [6]: 880 µM | Km [7]: 860 µM | Km [8]: 860 µM | Km [9]: 720 µM | Km [10]: 630 µM | Km [11]: 1200 µM | Km [12]: 880 µM | Km [13]: 950 µM | Km [14]: 560 µM | Km [15]: 840 µM | Km [16]: 660 µM | Km [17]: 850 µM | Km [18]: 690 µM | Km [19]: 820 µM | Km [20]: 760 µM | Km [21]: 850 µM | Km [22]: 840 µM | Km [23]: 760 µM
